Assay results: paper PMC3467149 (ACS medicinal chemistry letters, 2012)
Where two headings read alike, the source gives them in different places. One block for each compound: values may come before it.

Columns and labels:
[1] = tested on: LRRK2 Ser910/Ser935 phosphorylation; conditions: intraperitoneal doses of up to 100 mg/Kg; cited from earlier work
[2] = target: T1, GST-LRRKT[A2016T] (1,326–2,527) (Homo sapiens, UniProt Q5S007, A2016T); test: Biochemical inhibition of GST-LRRK2[A2016T]; conditions: 20 µM Nictide, 100 µM ATP
T1 sequence (Q5S007 1326-2527 A2016T): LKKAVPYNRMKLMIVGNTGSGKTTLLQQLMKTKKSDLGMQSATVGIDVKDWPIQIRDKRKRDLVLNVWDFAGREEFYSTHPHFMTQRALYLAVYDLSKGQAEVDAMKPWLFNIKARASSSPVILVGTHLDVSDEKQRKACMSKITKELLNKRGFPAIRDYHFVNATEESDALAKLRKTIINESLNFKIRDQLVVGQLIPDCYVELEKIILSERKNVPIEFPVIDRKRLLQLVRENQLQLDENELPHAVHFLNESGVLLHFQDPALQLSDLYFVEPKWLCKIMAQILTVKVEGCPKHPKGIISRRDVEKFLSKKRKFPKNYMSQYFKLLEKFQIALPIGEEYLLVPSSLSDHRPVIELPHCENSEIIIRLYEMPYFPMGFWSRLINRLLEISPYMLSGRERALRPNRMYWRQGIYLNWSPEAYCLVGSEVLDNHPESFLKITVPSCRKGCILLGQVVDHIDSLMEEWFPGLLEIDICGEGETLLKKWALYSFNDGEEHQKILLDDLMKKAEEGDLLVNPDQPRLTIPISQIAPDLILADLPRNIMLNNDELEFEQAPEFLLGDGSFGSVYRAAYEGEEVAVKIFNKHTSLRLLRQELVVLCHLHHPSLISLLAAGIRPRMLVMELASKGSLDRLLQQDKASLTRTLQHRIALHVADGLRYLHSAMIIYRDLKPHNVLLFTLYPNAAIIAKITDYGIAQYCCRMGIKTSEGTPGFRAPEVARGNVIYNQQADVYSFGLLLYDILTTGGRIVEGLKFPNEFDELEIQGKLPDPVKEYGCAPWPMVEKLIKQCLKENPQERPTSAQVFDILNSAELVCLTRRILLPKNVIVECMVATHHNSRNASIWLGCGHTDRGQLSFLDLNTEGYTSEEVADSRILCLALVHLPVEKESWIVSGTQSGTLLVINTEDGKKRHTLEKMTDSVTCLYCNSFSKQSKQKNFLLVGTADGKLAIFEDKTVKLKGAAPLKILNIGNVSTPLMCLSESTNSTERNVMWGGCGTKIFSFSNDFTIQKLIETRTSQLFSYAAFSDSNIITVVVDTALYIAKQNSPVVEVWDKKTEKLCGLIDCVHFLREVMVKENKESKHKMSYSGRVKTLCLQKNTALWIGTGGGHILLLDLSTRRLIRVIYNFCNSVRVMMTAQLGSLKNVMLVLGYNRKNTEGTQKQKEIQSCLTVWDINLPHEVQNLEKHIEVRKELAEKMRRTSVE

[3] = tested on: GFP-LRRK2[A2016T] in HEK293 cells; test: Ser910/Ser935 phosphorylation in HEK293 cells, GFP-LRRK2[A2016T]; format: cell-based; conditions: 90 min
Procedure, shortened: (§1)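 HEK293 cells stably expressing the GFP-tagged LRRK2 mutant were treated with DMSO or increasing concentrations of test compound for 90 min. A reference LRRK2 inhibitor at 1 μM served as control. Cell lysates were immunoblotted for LRRK2 phospho-Ser910, phospho-Ser935 and total LRRK2.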

[4] = tested on: GFP-LRRK2[G2019S+A2016T] in HEK293 cells; test: Ser910/Ser935 phosphorylation in HEK293 cells, GFP-LRRK2[G2019S+A2016T]; format: cell-based; conditions: 90 min
Procedure, shortened: as §1

[5] = tested on: LRRK2 Ser910/Ser935 phosphorylation; format: in vivo, mouse
Procedure, shortened: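 Mice received the test compound intraperitoneally at 100, 50, 30 or 10 mg/kg. Brain, spleen and kidney were collected, and endogenous LRRK2 was resolved by SDS-PAGE. Blots were probed with phospho-specific antibodies to Ser910 and Ser935 and for total LRRK2, with quantitative analysis of the blots.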

[6] = target: LRRK2 (Mus musculus, UniProt Q5S006); test: KiNativ chemical proteomics of tissues from treated animals, LRRK2; format: in vivo; conditions: for LRRK2 target engagement (KiNativ): spleen
Sequence of LRRK2 (Q5S006 whole entry): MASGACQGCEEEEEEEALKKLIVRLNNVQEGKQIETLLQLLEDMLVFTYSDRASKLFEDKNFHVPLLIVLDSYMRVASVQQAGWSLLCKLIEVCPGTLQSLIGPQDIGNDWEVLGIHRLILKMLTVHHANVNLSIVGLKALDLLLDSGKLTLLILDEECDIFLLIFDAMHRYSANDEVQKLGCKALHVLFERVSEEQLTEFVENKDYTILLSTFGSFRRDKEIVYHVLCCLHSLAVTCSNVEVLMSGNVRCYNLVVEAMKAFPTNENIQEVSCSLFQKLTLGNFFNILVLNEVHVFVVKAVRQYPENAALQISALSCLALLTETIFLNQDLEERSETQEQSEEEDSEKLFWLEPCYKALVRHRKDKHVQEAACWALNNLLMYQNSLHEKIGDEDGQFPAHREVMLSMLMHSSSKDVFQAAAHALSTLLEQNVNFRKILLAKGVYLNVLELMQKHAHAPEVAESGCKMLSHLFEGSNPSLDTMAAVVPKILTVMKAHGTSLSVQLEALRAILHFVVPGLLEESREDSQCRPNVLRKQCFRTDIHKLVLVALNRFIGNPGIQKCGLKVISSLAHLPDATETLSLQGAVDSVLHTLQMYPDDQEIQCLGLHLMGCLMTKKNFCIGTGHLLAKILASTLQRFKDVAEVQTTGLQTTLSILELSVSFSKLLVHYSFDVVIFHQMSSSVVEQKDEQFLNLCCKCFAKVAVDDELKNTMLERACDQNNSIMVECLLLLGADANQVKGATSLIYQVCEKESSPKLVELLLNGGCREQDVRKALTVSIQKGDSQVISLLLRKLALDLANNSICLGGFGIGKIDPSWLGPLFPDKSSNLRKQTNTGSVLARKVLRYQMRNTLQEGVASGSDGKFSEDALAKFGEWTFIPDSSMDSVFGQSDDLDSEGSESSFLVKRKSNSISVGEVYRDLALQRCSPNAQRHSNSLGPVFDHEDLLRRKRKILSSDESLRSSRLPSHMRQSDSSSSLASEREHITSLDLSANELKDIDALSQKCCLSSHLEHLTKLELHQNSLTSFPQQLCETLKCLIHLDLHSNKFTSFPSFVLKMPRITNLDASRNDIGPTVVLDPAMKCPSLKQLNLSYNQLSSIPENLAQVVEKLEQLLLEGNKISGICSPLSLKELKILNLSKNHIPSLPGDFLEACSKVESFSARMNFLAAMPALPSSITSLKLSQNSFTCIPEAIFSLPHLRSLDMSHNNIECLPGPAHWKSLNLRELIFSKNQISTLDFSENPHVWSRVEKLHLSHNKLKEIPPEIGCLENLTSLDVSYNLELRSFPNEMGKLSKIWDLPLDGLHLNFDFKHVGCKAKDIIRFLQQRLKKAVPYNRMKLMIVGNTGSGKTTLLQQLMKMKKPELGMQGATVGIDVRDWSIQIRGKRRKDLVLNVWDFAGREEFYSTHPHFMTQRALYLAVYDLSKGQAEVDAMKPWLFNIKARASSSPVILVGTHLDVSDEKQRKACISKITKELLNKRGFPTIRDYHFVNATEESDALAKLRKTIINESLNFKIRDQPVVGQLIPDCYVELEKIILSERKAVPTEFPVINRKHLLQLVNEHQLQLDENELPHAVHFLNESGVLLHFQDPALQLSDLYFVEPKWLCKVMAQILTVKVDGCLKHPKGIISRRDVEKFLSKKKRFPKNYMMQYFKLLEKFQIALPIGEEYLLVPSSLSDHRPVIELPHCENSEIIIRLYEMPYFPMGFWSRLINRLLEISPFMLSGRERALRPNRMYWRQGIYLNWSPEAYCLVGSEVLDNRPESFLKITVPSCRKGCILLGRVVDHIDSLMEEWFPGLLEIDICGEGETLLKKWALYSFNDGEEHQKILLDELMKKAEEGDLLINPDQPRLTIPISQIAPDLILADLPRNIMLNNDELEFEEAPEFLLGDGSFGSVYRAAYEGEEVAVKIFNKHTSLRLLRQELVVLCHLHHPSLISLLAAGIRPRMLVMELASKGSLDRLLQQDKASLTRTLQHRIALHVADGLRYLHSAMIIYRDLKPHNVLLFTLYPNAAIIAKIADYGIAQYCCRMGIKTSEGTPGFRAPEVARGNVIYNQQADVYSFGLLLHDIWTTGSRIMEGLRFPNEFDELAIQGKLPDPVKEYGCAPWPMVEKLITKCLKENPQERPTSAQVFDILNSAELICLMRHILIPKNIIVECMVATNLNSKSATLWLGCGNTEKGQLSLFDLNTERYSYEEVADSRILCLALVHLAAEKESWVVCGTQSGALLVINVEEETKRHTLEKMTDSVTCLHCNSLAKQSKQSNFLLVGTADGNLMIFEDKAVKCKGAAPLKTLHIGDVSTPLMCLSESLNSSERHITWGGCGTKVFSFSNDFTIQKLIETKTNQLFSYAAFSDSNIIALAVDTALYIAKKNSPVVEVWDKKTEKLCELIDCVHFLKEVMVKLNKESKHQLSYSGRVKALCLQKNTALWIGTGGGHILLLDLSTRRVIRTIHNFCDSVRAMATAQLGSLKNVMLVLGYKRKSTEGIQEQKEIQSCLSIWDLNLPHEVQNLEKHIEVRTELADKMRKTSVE

[7] = tested on: JNK1/2/3; test: KiNativ chemical proteomics of tissues from treated animals, JNK1/2/3; format: in vivo, mouse
[8] = target: T2, TBK1 (Mus musculus, UniProt Q9WUN2); test: KiNativ chemical proteomics of tissues from treated animals, TBK1; format: in vivo; conditions: read-out: TBK1 inhibition (KiNativ)
T2 sequence (Q9WUN2 1-729): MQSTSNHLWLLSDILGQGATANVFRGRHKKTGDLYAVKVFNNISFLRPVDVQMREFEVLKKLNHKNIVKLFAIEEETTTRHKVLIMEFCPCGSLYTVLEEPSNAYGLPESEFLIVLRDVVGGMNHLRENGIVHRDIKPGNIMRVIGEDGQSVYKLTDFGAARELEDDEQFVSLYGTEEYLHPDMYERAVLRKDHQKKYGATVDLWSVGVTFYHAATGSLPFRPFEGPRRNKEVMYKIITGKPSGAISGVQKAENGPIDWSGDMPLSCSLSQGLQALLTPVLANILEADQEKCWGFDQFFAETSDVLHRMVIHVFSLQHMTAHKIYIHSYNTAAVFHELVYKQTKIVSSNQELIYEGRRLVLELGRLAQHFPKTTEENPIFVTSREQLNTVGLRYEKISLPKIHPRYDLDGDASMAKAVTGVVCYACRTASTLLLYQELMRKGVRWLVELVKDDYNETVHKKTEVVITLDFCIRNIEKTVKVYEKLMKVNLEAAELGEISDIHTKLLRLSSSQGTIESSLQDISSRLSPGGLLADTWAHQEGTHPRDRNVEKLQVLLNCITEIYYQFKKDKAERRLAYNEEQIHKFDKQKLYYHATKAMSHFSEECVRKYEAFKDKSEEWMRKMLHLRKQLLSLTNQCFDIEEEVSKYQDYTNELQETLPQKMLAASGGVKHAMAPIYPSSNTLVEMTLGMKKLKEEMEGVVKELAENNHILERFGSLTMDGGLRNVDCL

[9] = tested on: >150 protein and lipid kinases; test: KiNativ chemical proteomics, other kinases of the panel; format: in vivo, mouse; conditions: any dose (3–100 mg/kg)
[10] = tested on: panel of 451 kinases; test: KinomeScan analysis; format: binding; conditions: 1 µM

SMILES: COc1cc(N2CCOCC2)ccc1Nc1ncc(F)c(Nc2ccccc2NS(C)(=O)=O)n1 [CZC-25146]
- inhibition of phosphorylation of Ser910 and Ser935 of LRRK2 in mouse brain [1]: none of these compounds are capable of effectively inhibiting

- LRRK2 target engagement (KiNativ) ([6]; 10 mg/kg): 80–90%
- LRRK2 target engagement (KiNativ) ([6]; 30–100 mg/kg): greater than 90%
- inhibition at 50 mg/kg [8]: 35 to 40%
- inhibition at 100 mg/kg [8]: 35 to 40%
SMILES: CNc1nc(Nc2ccc(C(=O)N3CCOCC3)cc2OC)ncc1Cl [Compound 4]
- effect of the A2016T mutation on inhibition [2]: maintains inhibition of the A2016T mutation
- concentration inducing dephosphorylation of Ser910 and Ser935 [3]: 1 to 3 µM
- concentration inducing dephosphorylation of Ser910 and Ser935 [4]: 1 to 3 µM
- lowest dose inhibiting Ser910 and Ser935 phosphorylation in mouse brain ([5]; mouse brain, intraperitoneal delivery): 50 mg/kg
- inhibition of LRRK2 Ser910/Ser935 phosphorylation in brain ([5]; mouse, intraperitoneal 10 mg/kg): partial inhibition
- inhibition of LRRK2 Ser910/Ser935 phosphorylation in brain ([5]; mouse, intraperitoneal 30 mg/kg): partial inhibition
- inhibition of LRRK2 Ser910/Ser935 phosphorylation in tissues ([5]; mouse, intraperitoneal 50 mg/kg, all tissues): near complete inhibition
- dephosphorylation of Ser910 and Ser935 of LRRK2 in tissues ([5]; mouse, intraperitoneal 100 mg/kg, kidney, spleen and brain): near complete dephosphorylation
- JNK1/2/3 inhibition (KiNativ) ([7]; 50 mg/kg): 35–40%
- JNK1/2/3 inhibition (KiNativ) ([7]; 100 mg/kg): 35–40%
- inhibition of kinases other than LRRK2 (KiNativ) [9]: ≤ 50%
- interactions detected in KinomeScan [10]: no interactions detected with kinases other than G2019S LRRK2 with the exception of one mutant form of c-Kit (L576P)

- effect of the A2016T mutation on inhibition [2]: dramatic resistance
- LRRK2 inhibition (KiNativ) ([6]; brain, 100 mg/kg): no LRRK2 inhibition
SMILES: COc1cc(C(=O)N2CCC(N3CCN(C)CC3)CC2)ccc1Nc1ncc2c(n1)N(C)c1ccccc1C(=O)N2C [LRRK2-IN-1, reference compound]
- inhibition of phosphorylation of Ser910 and Ser935 of LRRK2 in mouse brain [1]: none of these compounds are capable of effectively inhibiting

SMILES: COc1cc(N2CCC(N3CCN(C)CC3)CC2)ccc1Nc1ncc(Cl)c(Nc2ccccc2S(=O)(=O)C(C)C)n1 [TAE684]
- inhibition of phosphorylation of Ser910 and Ser935 of LRRK2 in mouse brain [1]: none of these compounds are capable of effectively inhibiting
